Data taken from PMC7174984 (Bioconjugate chemistry, 2020).
Read-outs that look alike come from different tables or passages of the source.

What was measured:
albumin = details: cited from earlier work
[1] = tested on: subcutaneous triple negative breast tumors (E0771); assay type: in vivo, C57Bl/6 mice; details: 25 nmol iv
Method in brief: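 Female C57Bl/6 mice, 6 wk old (20−30 g), inoculated subcutaneously in left flank with 5 × 10⁶ E0771 cells in PBS. 25 nmol test compound in 10% BSA given iv; NIR imaging (760 nm excitation, 4 mW/cm²) at 0.5, 1, 2, 4, 24 and 48 h. TBR = tumor fluorescence over nearby healthy tissue; at least 3 animals per time point; mean ± s.d.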

MDA-MB-231 cells [2] = experiment: BSA-FITC and dye colocalization by confocal microscopy; assay type: cell-based, Human
Method in brief: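 50,000 MDA-MB-231 cells (grown in DMEM/10% FBS, 37 °C, 5% CO₂) incubated with test dye (10 μM) and equimolar BSA-FITC, either mixed just before use, preincubated 24 h, or added with BSA-FITC whose Cys34 was blocked by 24 h 6-maleimidohexanoic acid pretreatment. Cells then washed twice with PBS and imaged confocally (NIR: 670 nm excitation, 716−789 nm; FITC: 490 nm excitation, 500−589 nm). Pearson coefficient computed.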

OATP1B3 [3] = details: ARCePE prostate cancer xenograft; cited from earlier work
[4] = Pharmacokinetics, clearance and urinary excretion; assay type: in vivo, CD-1 mice; details: 25 nmol iv
Method in brief: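 Healthy CD-1 mice (25 g) dosed iv with 25 nmol test compound in saline with 10% BSA. Blood taken at 0, 10, 30, 60, 120, 180, 240 and 300 min, spun 3000 rpm for 20 min; plasma fluorescence read by NIR imaging. For excretion, male mice had the penis ligated before dosing and were killed at 4 h; urine fluorescence read by spectrophotometer.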

HSA [5] = biological target: T1, HSA (Homo sapiens, UniProt P02768); experiment: UV-vis/fluorescence spectroscopy of dye interaction with albumin; assay type: binding; details: for formation of noncovalent adduct with albumin: UV absorbance maximum shift on mixing with HSA or serum
T1 sequence (P02768 25-609): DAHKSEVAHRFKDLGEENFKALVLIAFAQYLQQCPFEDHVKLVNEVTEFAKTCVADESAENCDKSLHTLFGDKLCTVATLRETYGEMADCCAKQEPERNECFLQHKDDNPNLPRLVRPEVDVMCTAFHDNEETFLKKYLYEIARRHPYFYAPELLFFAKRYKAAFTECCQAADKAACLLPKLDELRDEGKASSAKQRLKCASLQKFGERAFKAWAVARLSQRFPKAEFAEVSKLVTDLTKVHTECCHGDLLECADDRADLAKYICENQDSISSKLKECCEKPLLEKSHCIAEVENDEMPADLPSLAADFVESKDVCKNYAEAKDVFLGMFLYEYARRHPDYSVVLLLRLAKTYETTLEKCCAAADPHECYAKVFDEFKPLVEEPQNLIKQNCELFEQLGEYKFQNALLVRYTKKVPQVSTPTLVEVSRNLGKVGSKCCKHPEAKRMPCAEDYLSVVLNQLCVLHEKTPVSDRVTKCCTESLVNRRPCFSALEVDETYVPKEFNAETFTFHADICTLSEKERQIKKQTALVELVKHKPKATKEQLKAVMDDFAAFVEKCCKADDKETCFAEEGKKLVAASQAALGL

MDA-MB-231 cells [6] = experiment: Cellular uptake of dyes, blocking experiment; assay type: cell-based, Human; details: for effect of BSA added to SFM on cellular uptake: BSA only in the media, FACS; for effect of serum on cellular uptake: media with 10% FBS versus serum free media; for effect of BSP on cellular uptake in SFM: 250 μM BSP
Method in brief: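 MDA-MB-231 cells (50,000) seeded in serum medium overnight, then starved 4 h in serum-free medium. Groups: no serum (reference), 10% FBS, and 250 μM BSP preblock for 5 min with or without serum. Test compound added for 30 min, then washed. Read by confocal (670 nm excitation) or by FACS after enzyme-free detachment (633 nm excitation, 750/45 emission). Separate arms used DMOG 24 h beforehand for hypoxia, or BSA alone in medium.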

OATP1B3 [7] = details: PC-3 prostate cancer xenograft; cited from earlier work
[8] = Biodistribution in resected tumors and organs at 48 h post-injection; assay type: in vivo, C57Bl/6 mice; details: 25 nmol iv, tumors and organs resected 48 h post-injection
Method in brief: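 Tumor-bearing C57Bl/6 mice (subcutaneous E0771) anesthetized with ketamine (100 mg/kg) and xylazine (10 mg/kg), abdomen opened by midline incision; 25 nmol test compound in 10% BSA given iv. Imaged at 48 h with intraoperative NIR system (760 nm excitation, 4 mW/cm²; 800 nm emission). ROI signal/background ratio over organs or tumor; at least 3 animals; one-way ANOVA with Tukey test; mean ± s.d.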

HepG2 cells = experiment: Cellular uptake of dyes into HepG2 liver cancer cells; assay type: cell-based; details: compared with MDA-MB-231 data
Method in brief: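 HepG2 cells kept in DMEM with 10% FBS at 37 °C and 5% CO₂, passaged at 70% confluency. Live-cell dye uptake imaged by confocal microscopy with a 20×/0.75 water objective; NIR excitation at 670 nm, detection at 716−789 nm.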

HSA [9] = biological target: T1, HSA; details: absorption maxima red-shifted in presence of albumin; cited from earlier work

SMILES: O=C1OC(c2ccc(O)c(S(=O)(=O)O)c2)(c2ccc(O)c(S(=O)(=O)O)c2)c2c(Br)c(Br)c(Br)c(Br)c21 [BSP, Bromosulfophthalein]
- fraction bound to albumin (albumin; after iv injection): more than 99%
- unbound BSP (albumin; equimolar concentrations of BSP and albumin): less than 0.1%

SMILES: CC1(C)C(/C=C/C2=C(Cl)C(=C/C=C3\N(CCCCCC(=O)O)c4ccccc4C3(C)C)/CCC2)=[N+](CCCCCC(=O)O)c2ccccc21 [1-Cl]
- time post-injection at which high contrast was observed [1]: 48 h
- maximum TBR ([1]; 48 h post-injection): 3.5
- tumor accumulation and persistence ([1]; up to 48 h): high tumor accumulation and prolonged retention
- Pearson coefficient of colocalization (MDA-MB-231 cells [2]; 1-Cl preincubated with Cys34-blocked BSA-FITC): 0.56
- Pearson coefficient of colocalization with BSA-FITC (MDA-MB-231 cells [2]; dye 10 μM and ~1 equiv BSA-FITC, noncovalent adduct): 0.65
- reduction of tumor uptake on OATP1B3 knockdown (OATP1B3 [3]): ~ 25%
- urinary excretion ([4]; CD-1 mice): Insignificant urinary excretion
- blood plasma (fluorescence) elimination half-life ([4]; healthy CD-1 mice, plasma fluorescence up to 5 h): 3.253 h
- formation of noncovalent adduct with albumin (HSA [5]): form a non-covalent adduct with albumin
- displacement of dye from albumin by BSP (HSA [5]; up to 50 equiv BSP, either order of addition): not displaced from albumin by BSP
- effect of BSA added to SFM on cellular uptake (MDA-MB-231 cells [6]): almost identical to those in serum
- effect of serum on cellular uptake (MDA-MB-231 cells [6]): suppressed
- decrease of uptake by BSP (MDA-MB-231 cells [6]; serum free media, 250 μM BSP preblock, dye 20 μM, FACS quantitation): 40−50%
- reduction of tumor uptake on OATP1B3 knockdown (OATP1B3 [7]): approximately 40%
- persistence in body at 48 h (biodistribution) [8]: persisted
- uptake into HepG2 cells, trend (HepG2 cells): followed the same trends

SMILES: CC1(C)C(=CC=C2CCCC(C=CC3=[N+](CCCCS(=O)(=O)[O-])c4ccccc4C3(C)C)=C2Cl)N(CCCCS(=O)(=O)[O-])c2ccccc21.[Na+] [2-Cl]
- formation of noncovalent adduct with albumin (HSA [5]): appear to form noncovalent adducts
- effect of BSP on cellular uptake in SFM (MDA-MB-231 cells [6]; serum free media): suppressed
- effect of BSA added to SFM on cellular uptake (MDA-MB-231 cells [6]): suppressed
- effect of serum on cellular uptake (MDA-MB-231 cells [6]): suppressed

SMILES: CCCN1C(=CC=C2CCCC(C=CC3=[N+](CCC)c4ccccc4C3(C)C)=C2Cl)C(C)(C)c2ccccc21.[I-] [4-Cl]
- formation of noncovalent adduct with albumin (HSA [9]): implying noncovalent complexation

SMILES: CC1(C)C(/C=C/C=C/C=C/C=C2\N(CCCCS(=O)(=O)[O-])c3ccc4ccccc4c3C2(C)C)=[N+](CCCCS(=O)(=O)[O-])c2ccc3ccccc3c21.[Na+] [ICG]
- formation of noncovalent adduct with albumin (HSA [5]): appear to form noncovalent adducts
- effect of BSP on cellular uptake in SFM (MDA-MB-231 cells [6]; serum free media): suppressed
- effect of BSA added to SFM on cellular uptake (MDA-MB-231 cells [6]): suppressed
- effect of serum on cellular uptake (MDA-MB-231 cells [6]): suppressed
